Test results: ChEMBL document CHEMBL1138424, “Solid phase-assisted synthesis and screening of a small library of N-(4-hydroxyphenyl)retinamide (4-HPR) analogs” (2007)
Calls of active or inactive are those of the source. The rule behind the calls is not given here.

Experiments:
MCF7 [1] = test: Growth inhibition of human MCF7 cells at 10 uM after 48 hrs by fluorescein diacetate cell viability assay relative to 4-HPR; assay type: functional
In short: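 MCF-7 human breast cancer cells received a single dose at a final 10−5M, with vehicle at 0.2% ethanol. Live cells were counted 48 hrs later by fluorescein diacetate viability assay. Activity was scored on a +/++/+++ scale against 4-HPR.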

MCF7 [2] = test: Induction of apoptosis in human MCF7 cells at 10 uM after 48 hrs by TUNEL assay relative to 4-HPR; assay type: functional, cell-based
In short: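 MCF-7 cells received a single dose at 10−5M, with vehicle as control. After 48 hr the % of TUNEL-labeled cells was scored. Values are means (+SEM) of three independent cell culture experiments, compared with standard 4-HPR.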

With CC1=C(/C=C/C(C)=C/C=C/C(C)=C/C(=O)Nc2ccc([N+](=O)[O-])cc2O)C(C)(C)CCC1 the Activity (MCF7 [1]) was “>=100%” and the Activity (MCF7 [2]) was “Active”.

CC1=C(/C=C/C(C)=C/C=C/C(C)=C/C(=O)Nc2cc(Cl)ccc2O)C(C)(C)CCC1 was tested, and the Activity (MCF7 [1]) was “>=50%”.

For CC1=C(/C=C/C(C)=C/C=C/C(C)=C/C(=O)Nc2ccc(C)c(O)c2)C(C)(C)CCC1, the Activity (MCF7 [1]) was “>=100%” and the Activity (MCF7 [2]) was “Active”.

For CC1=C(/C=C/C(C)=C/C=C/C(C)=C/C(=O)Nc2ccccc2C(=O)O)C(C)(C)CCC1, the Activity (MCF7 [1]) was “>=25%”.

With CC1=C(/C=C/C(C)=C/C=C/C(C)=C/C(=O)Nc2ccc(O)c(Cl)c2)C(C)(C)CCC1 the Activity (MCF7 [1]) was “>=50%”.

For CC1=C(/C=C/C(C)=C/C=C/C(C)=C/C(=O)Nc2ccc(Cl)c(Cl)c2)C(C)(C)CCC1, the Activity (MCF7 [1]) was “>=25%”.

CC1=C(/C=C/C(C)=C/C=C/C(C)=C/C(=O)Nc2ccc(Cl)cc2)C(C)(C)CCC1 was tested, and the Activity (MCF7 [1]) was “>=25%”.

In the case of COc1ccc(NC(=O)/C=C(C)/C=C/C=C(C)/C=C/C2=C(C)CCCC2(C)C)cc1, the Activity (MCF7 [1]) is reported as “>=25%”.

COC(=O)c1cc(NC(=O)/C=C(C)/C=C/C=C(C)/C=C/C2=C(C)CCCC2(C)C)ccc1O was tested, and the Activity (MCF7 [1]) was “>=25%”.

With CC1=C(/C=C/C(C)=C/C=C/C(C)=C/C(=O)N(C)c2ccc(O)cc2)C(C)(C)CCC1 the Activity (MCF7 [1]) was “>=25%”.

CC1=C(/C=C/C(C)=C/C=C/C(C)=C/C(=O)Nc2ccc(N)cc2)C(C)(C)CCC1 was tested, and the Activity (MCF7 [1]) was “>=50%”.

For CC1=C(/C=C/C(C)=C/C=C/C(C)=C/C(=O)Nc2cccc(CO)c2)C(C)(C)CCC1, the Activity (MCF7 [1]) was “>=25%”.

CC1=C(/C=C/C(C)=C/C=C/C(C)=C/C(=O)Nc2ccc(O)cc2)C(C)(C)CCC1 [FENRETINIDE] was tested, and the Activity (MCF7 [1]) was “>=100%”.

In the case of CC1=C(/C=C/C(C)=C/C=C/C(C)=C/C(=O)Nc2cc([N+](=O)[O-])ccc2O)C(C)(C)CCC1, the Activity (MCF7 [1]) is reported as “>=25%”.

In the case of CC1=C(/C=C/C(C)=C/C=C/C(C)=C/C(=O)Nc2ccc(C)cc2O)C(C)(C)CCC1, the Activity (MCF7 [1]) is reported as “>=50%”.

With COC(=O)c1ccc(NC(=O)/C=C(C)/C=C/C=C(C)/C=C/C2=C(C)CCCC2(C)C)c(O)c1 the Activity (MCF7 [1]) was “>=25%” and the Activity (MCF7 [2]) was “Active”.

CC1=C(/C=C/C(C)=C/C=C/C(C)=C/C(=O)Nc2ccccc2)C(C)(C)CCC1 was tested, and the Activity (MCF7 [1]) was “>=25%”.
